# Test results reported in ChEMBL document CHEMBL2311478, “Macrolactonolides: a novel class of anti-inflammatory compounds” (Bioorg Med Chem, 2013).
# What was measured:
# Format in all cases: functional
# Escherichia coli = experiment: Antibacterial activity against Escherichia coli ATCC 25922 by broth microdilution method
# In short: (§1)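 CLSI broth microdilution with double dilutions in 96-well plates. For streptococci, 5% horse serum replaced lysed blood in the medium. Inocula were grown on Columbia agar with 5% sheep blood for streptococci, Mueller–Hinton chocolate agar for H. influenzae, and Mueller–Hinton agar for staphylococci. Read-out is MIC in mg/L.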
# Enterococcus faecalis = experiment: Antibacterial activity against Enterococcus faecalis ATCC 29213 by broth microdilution method; in short: as §1
# Haemophilus influenzae = experiment: Antibacterial activity against Haemophilus influenzae ATTC 49247 by broth microdilution method; in short: as §1
# Moraxella catarrhalis = experiment: Antibacterial activity against Moraxella catarrhalis ATCC 23246 by broth microdilution method; in short: as §1
# Streptococcus pyogenes [1] = experiment: Antibacterial activity against efflux mediated macrolide-resistant Streptococcus pyogenes Finland 2 by broth microdilution method
# In short: (§2)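 MICs by CLSI broth microdilution with double dilutions, except that Streptococcus medium used 5% horse serum in place of lysed blood. Bacteria were pre-grown on Columbia agar with 5% sheep blood (streptococci) or Mueller–Hinton agar (staphylococci).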
# Streptococcus pyogenes [2] = experiment: Antibacterial activity against constitutive-resistant to macrolide, licosamide and streptogramin Streptococcus pyogenes 166 GR-Micro by broth microdilution method; in short: as §2
# Streptococcus pyogenes [3] = experiment: Antibacterial activity against inducible-resistant to macrolide, licosamide and streptogramin Streptococcus pyogenes Finland 11 by broth microdilution method; in short: as §2
# Streptococcus pyogenes [4] = experiment: Antibacterial activity against erythromycin susceptible Streptococcus pyogenes 3565 by broth microdilution method; in short: as §1
# Streptococcus pneumoniae [5] = experiment: Antibacterial activity against efflux mediated macrolide-resistant Streptococcus pneumoniae Ci137 by broth microdilution method; in short: as §2
# Streptococcus pneumoniae [6] = experiment: Antibacterial activity against inducible-resistant to macrolide, licosamide and streptogramin Streptococcus pneumoniae 134 GR-M by broth microdilution method; in short: as §2
# Streptococcus pneumoniae [7] = experiment: Antibacterial activity against constitutive-resistant to macrolide, licosamide and streptogramin Streptococcus pneumoniae 58 Spain by broth microdilution method; in short: as §2
# Streptococcus pneumoniae [8] = experiment: Antibacterial activity against erythromycin susceptible Streptococcus pneumoniae SP 030 by broth microdilution method; in short: as §1
# Staphylococcus aureus [9] = experiment: Antibacterial activity against efflux mediated macrolide-resistant Staphylococcus aureus PK1 by broth microdilution method; in short: as §2
# Staphylococcus aureus [10] = experiment: Antibacterial activity against constitutive-resistant to macrolide, licosamide and streptogramin Staphylococcus aureus PK2 by broth microdilution method; in short: as §2
# Staphylococcus aureus [11] = experiment: Antibacterial activity against inducible-resistant to macrolide, licosamide and streptogramin Staphylococcus aureus 90265/97 by broth microdilution method; in short: as §2
# Staphylococcus aureus [12] = experiment: Antibacterial activity against Staphylococcus aureus ATCC 13709 by broth microdilution method; in short: as §1
structure (smiles),measurement,setting,value
CC[C@H]1OC(=O)[C@H](C)[C@@H](O[C@H]2C[C@@](C)(OC)[C@@H](O)[C@H](C)O2)[C@H](C)[C@@H](O[C@@H]2O[C@H](C)C[C@H](N(C)C)[C@H]2O)[C@](C)(O)C[C@@H](C)CN(C)[C@H](C)[C@@H](O)[C@]1(C)O [AZITHROMYCIN],MIC,Escherichia coli,2 µg/mL
same,MIC,Enterococcus faecalis,4 µg/mL
same,MIC,Haemophilus influenzae,1 µg/mL
same,MIC,Moraxella catarrhalis,≤ 0.125 µg/mL
same,MIC,Streptococcus pyogenes [1],8 µg/mL
same,MIC,Streptococcus pyogenes [2],> 64 µg/mL
same,MIC,Streptococcus pyogenes [3],16 µg/mL
same,MIC,Streptococcus pyogenes [4],≤ 0.125 µg/mL
same,MIC,Streptococcus pneumoniae [5],8 µg/mL
same,MIC,Streptococcus pneumoniae [6],> 64 µg/mL
same,MIC,Streptococcus pneumoniae [7],> 64 µg/mL
same,MIC,Streptococcus pneumoniae [8],≤ 0.125 µg/mL
same,MIC,Staphylococcus aureus [9],> 64 µg/mL
same,MIC,Staphylococcus aureus [10],> 64 µg/mL
same,MIC,Staphylococcus aureus [11],> 64 µg/mL
same,MIC,Staphylococcus aureus [12],0.5 µg/mL
